What was measured:
[1] = target: T1, Delta-type opioid receptor (Rattus norvegicus, UniProt P33533); assay: Ability to displace [3H]DADLE radioligand from Opioid receptor delta 1
In short: (§1)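 Rat brain membranes prepared daily, homogenized in ice-cold 10 mM Tris-HCl pH 7.0, centrifuged twice at 30000g. [3H]DADLE 2.0 nM, 2 h at 25 °C in 50 mM Tris-HCl pH 7.4 with 100 mM choline chloride, 3 mM MnCl2, 100 nM DAMGO to block mu sites, protease inhibitors. Nonspecific binding: 20 μM levallorphan. 10 drug concentrations, run twice. Ki from IC50 by Cheng-Prusoff.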

Mu-type opioid receptor [2] = target: T2, Mu-type opioid receptor (Rattus norvegicus, UniProt P33535); assay: Ability to displace [3H]DAMGO radioligand from Opioid receptor mu 1
In short: (§2)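 Rat brain membranes prepared daily, homogenized in ice-cold 10 mM Tris-HCl pH 7.0, centrifuged twice at 30000g. [3H]DAMGO 2.0 nM, 2 h at 25 °C in 50 mM Tris-HCl pH 7.4 with protease inhibitors. Nonspecific binding: 20 μM levallorphan. 10 drug concentrations, run twice. IC50 converted to Ki by Cheng-Prusoff.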

[3] = target: Opioid receptors; delta & kappa (Homo sapiens) (UniProt P41145+P41143); assay: Selectivity Ratio of Ki of Kappa receptor/ Ki of Delta receptor; type: protein assay
[4] = target: T3, Kappa-type opioid receptor (Cavia porcellus, UniProt P41144); assay: Ability to displace [3H]U-69593 radioligand from Opioid receptor kappa 1
In short: (§3)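 Guinea pig brain membranes prepared daily, homogenized in ice-cold 10 mM Tris-HCl pH 7.0, centrifuged twice at 30000g. [3H]U69,593 2.0 nM, 2 h at 25 °C in 50 mM Tris-HCl pH 7.4 with 1 μg/mL captopril and protease inhibitors. Nonspecific binding: 1 μM U69,593. 10 drug concentrations, run twice. Ki from IC50 by Cheng-Prusoff.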

[5] = target: Opioid receptors; mu & delta (Homo sapiens) (UniProt P41143+P35372); assay: Selectivity Ratio of Ki of Mu receptor/ Ki of Delta receptor; type: protein assay
Mus musculus [6] = organism: Mus musculus; assay: (§4) Agonistic activity in Mouse Vas Deferens; type: functional, organism-based
In short: (§5)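 Electrically stimulated (0.1 Hz, 0.4-ms pulses, 2-ms for MVD) guinea pig ileum myenteric plexus strips (male Hartley) or vas deferens (male ICR mice) in 37 °C oxygenated Krebs (Mg-free for MVD). […] Tissues checked against an initial DPDPE or PL-017 curve. Mean of 2-4 tissues.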

Cavia porcellus [7] = organism: Cavia porcellus; assay: (§6) Agonistic activity in Guinea Pig Ileum; type: functional, organism-based; in short: as §5
[8] = target: T3, Kappa-type opioid receptor; assay: Ability to inhibit GTP-gamma-S binding to Opioid receptor kappa 1 of guinea pig caudate.
In short: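 Guinea pig caudate membranes (10 μg) incubated 4 h with 0.05-0.1 nM [35S]GTP-γ-S in Tris buffer pH 7.7 with NaCl, MgCl2, EDTA, DTT, 100 µM GDP, 0.1% BSA. κ agonist U69,593 (500 nM or 10 μM) antagonised by ≥10 antagonist concentrations.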

Mu-type opioid receptor [9] = target: Mu-type opioid receptor (Cavia porcellus, UniProt P97266); assay: Ability to inhibit GTP-gamma-S binding to Opioid receptor mu 1 of guinea pig caudate.
In short: (§7)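 Antagonism of agonist-stimulated [35S]GTP-γ-S (0.05-0.1 nM) binding in guinea pig caudate membranes (10 μg). Buffer: 59 mM Tris pH 7.7, 100 mM NaCl, 1 mM EDTA, 1 mM DTT, 100 μM GDP, 0.1% BSA. Agonist 500 nM or 10 μM (DAMGO for mu, U69,593 for kappa), ≥10 antagonist concentrations, 4 h. Filtration and scintillation counting. Nonspecific binding: 10 μM GTP-γ-S. Triplicate, ≥3 experiments. Ki by curve fitting.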

Cavia porcellus [10] = organism: Cavia porcellus; assay: as §6; type: functional; in short: as §5
Mus musculus [11] = organism: Mus musculus; assay: as §4; type: functional; in short: as §5
[12] = target: T3, Kappa-type opioid receptor; assay: Binding affinity towards Opioid receptor kappa 1 by the displacement of [3H]U-69593 radioligand in guinea pig brain membranes; type: cell membranes, Membrane; in short: as §3
[13] = target: T3, Kappa-type opioid receptor; assay: Ability to inhibit GTP-gamma-S binding to Opioid receptor kappa 1 of guinea pig caudate; in short: as §7
[14] = target: T1, Delta-type opioid receptor; assay: Binding affinity towards Opioid receptor delta 1 by the displacement of [3H]DADLE radioligand in rat brain membranes; type: cell membranes; in short: as §1
Mu-type opioid receptor [15] = target: T2, Mu-type opioid receptor; assay: Binding affinity towards Opioid receptor mu 1 by the displacement of [3H]DAMGO radioligand in rat brain membranes; type: cell membranes; in short: as §2

T2 sequence (P33535 whole entry): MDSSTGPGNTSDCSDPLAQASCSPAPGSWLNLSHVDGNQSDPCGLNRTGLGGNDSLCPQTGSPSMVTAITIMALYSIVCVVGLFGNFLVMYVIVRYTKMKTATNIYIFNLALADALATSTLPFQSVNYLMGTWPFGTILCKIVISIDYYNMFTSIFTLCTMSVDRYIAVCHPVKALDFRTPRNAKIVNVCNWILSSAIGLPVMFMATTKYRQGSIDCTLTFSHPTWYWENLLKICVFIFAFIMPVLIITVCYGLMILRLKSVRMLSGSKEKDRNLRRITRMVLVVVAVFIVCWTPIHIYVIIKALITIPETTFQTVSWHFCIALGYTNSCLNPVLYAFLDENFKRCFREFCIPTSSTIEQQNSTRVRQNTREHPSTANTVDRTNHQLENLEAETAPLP
Chain of Opioid receptors; mu & delta (Homo sapiens) (P35372 whole entry, looked up): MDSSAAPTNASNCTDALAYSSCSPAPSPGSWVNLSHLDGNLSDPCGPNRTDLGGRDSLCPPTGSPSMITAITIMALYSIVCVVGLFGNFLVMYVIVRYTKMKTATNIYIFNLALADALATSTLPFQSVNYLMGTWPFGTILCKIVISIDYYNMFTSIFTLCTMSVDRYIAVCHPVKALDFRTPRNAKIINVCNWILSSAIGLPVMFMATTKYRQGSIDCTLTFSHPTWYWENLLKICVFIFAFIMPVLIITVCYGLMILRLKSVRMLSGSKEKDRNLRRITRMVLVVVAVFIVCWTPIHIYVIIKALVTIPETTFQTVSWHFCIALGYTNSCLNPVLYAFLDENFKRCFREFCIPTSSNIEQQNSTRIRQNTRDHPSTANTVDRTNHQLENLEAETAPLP
Chain of Opioid receptors; mu & delta (Homo sapiens) (P41143 whole entry, looked up): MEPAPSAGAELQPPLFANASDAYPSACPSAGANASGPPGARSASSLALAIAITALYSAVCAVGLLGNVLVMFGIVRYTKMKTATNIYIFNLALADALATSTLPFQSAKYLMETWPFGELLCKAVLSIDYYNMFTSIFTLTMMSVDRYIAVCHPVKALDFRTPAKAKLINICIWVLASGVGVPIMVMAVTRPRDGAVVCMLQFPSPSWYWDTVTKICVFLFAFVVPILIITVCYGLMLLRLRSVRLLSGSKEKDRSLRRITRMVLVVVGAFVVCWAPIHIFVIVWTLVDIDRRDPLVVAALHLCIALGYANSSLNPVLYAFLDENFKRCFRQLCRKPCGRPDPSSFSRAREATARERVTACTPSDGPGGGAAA
T3 sequence (P41144 whole entry): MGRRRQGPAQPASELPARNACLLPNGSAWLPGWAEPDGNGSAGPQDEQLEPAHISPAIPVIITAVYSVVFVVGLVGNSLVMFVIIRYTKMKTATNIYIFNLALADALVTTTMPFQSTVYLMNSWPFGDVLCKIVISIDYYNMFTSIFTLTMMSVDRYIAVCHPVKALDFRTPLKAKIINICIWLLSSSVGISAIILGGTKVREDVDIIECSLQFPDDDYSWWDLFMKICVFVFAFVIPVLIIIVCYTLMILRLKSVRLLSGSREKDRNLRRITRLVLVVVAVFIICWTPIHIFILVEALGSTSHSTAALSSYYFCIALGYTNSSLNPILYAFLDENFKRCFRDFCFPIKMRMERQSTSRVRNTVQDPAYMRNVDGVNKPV
T1 sequence (P33533 whole entry): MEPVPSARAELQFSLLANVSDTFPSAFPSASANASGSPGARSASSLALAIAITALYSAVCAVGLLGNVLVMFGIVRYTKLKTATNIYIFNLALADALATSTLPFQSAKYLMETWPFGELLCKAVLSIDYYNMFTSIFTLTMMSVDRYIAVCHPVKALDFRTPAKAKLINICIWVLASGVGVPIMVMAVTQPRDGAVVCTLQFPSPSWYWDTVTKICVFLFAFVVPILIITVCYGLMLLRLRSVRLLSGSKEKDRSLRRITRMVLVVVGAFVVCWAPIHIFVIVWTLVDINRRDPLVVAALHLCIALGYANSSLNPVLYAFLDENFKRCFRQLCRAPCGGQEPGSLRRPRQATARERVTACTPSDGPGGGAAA
Chain of Opioid receptors; delta & kappa (Homo sapiens) (P41143 whole entry, looked up): as the sequence (P41143 whole entry, looked up) above
Chain of Opioid receptors; delta & kappa (Homo sapiens) (P41145 whole entry, looked up): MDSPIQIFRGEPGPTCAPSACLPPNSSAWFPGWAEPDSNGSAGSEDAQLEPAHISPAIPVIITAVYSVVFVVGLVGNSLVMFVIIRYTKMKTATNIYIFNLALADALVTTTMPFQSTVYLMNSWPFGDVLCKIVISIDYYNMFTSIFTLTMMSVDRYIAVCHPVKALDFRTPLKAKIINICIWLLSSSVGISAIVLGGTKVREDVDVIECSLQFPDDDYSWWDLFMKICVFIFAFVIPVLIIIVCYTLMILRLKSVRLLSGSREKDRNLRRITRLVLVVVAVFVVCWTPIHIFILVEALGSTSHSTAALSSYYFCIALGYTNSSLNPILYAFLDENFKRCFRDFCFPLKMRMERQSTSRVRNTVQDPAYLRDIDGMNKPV
Chain of Mu-type opioid receptor (Cavia porcellus, UniProt P97266) (P97266 whole entry): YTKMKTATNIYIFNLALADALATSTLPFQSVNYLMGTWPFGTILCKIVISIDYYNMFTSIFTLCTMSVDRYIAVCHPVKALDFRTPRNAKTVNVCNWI

SMILES | Ki [1] | Ki (Mu-type opioid receptor [2]) | Selectivity ratio [3] | Ki [4] | Selectivity ratio [5] | also measured
COc1ccc2c(c1O)[C@]13CCN(C)[C@H](C2)[C@]1(O)Cc1c([nH]c2ccccc12)C3 | 218 nM | 2850 nM | 31 | > 6700 nM | 13 | –
CCN1CC[C@]23Cc4[nH]c5ccccc5c4C[C@H]2[C@H]1Cc1ccc(OC)c(O)c13 | 515 nM | 1350 nM | 7 | 3640 nM | 3 | –
COc1ccc2c(c1O)[C@]13CCN(C)[C@H](C2)[C@@H]1Cc1c([nH]c2ccccc12)C3 | 94 nM | 2820 nM | 72 | > 6800 nM | 30 | –
COc1ccc2c(c1O)[C@]13CCN(CC4CC4)[C@H](C2)[C@]1(O)Cc1c([nH]c2ccccc12)C3 | 21.8 nM | 1850 nM | 145 | 3160 nM | 85 | –
C=CCN1C[C@H](C)N([C@H](c2ccc(C(=O)N(CC)CC)cc2)c2cccc(OC)c2)C[C@H]1C [SNC-80] | – | – | – | – | – | IC50 (Mus musculus [6]): 2.73 nM; IC50 (Cavia porcellus [7]): 5460 nM
CCN1CC[C@]23Cc4[nH]c5ccccc5c4C[C@@]2(O)[C@H]1Cc1ccc(OC)c(O)c13 | 684 nM | 797 nM | 8 | > 5300 nM | – | –
Oc1ccc2c3c1O[C@H]1c4[nH]c5ccccc5c4C[C@@]4(O)[C@@H](C2)N(CC2CC2)CC[C@]314 [NALTRINDOLE] | […] | – | – | – | – | Ki [8]: 8.85 nM; Ki (Mu-type opioid receptor [9]): 3.2 nM; Inhibition (Cavia porcellus [10]): <20%; Inhibition (Mus musculus [11]): <20%
COc1ccc2c(c1O)[C@]13CCN(CC4CC4)[C@H](C2)[C@@H]1Cc1c([nH]c2ccccc12)C3 | – | – | – | – | – | IC50 (Mus musculus [6]): 188 nM; Ki [12]: 7920 nM; Ki (Mu-type opioid receptor [9]): > 1250 nM; Ki [13]: > 1250 nM; Ki [14]: 7 nM; IC50 (Cavia porcellus [7]): 532 nM; Ki (Mu-type opioid receptor [15]): 13300 nM

— ChEMBL document CHEMBL1132724 (J Med Chem, 1999)
